The record followed here is PubChem BioAssay.

The source made the active and inactive calls.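 Rule for the calls, unless noted: active = fluorescence slope after compound addition differing from the mean of all screened samples at 99.7% confidence, in either direction; inactive = the rest.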

The nature of assay [1]: inhibitors of TNFa-induced NFkB p65 translocation, primary screen, imaging, HUVEC, MLSMR starter and 10KST1 sets (AID 438;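 active = inhibition above 20% together with a positive visual image hit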;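 note: compound added about 3h40 before a 20 min TNFalpha stimulation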;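 for inhibition: signal is the nuclear over cytoplasmic p65 intensity ratio per well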). The following applies: HUVEC TNFa-induced p65 nuclear translocation; cell count: measured here: nuclei count (cytotoxicity indicator), at 2.08 µM; inhibition: at 2 µM, stronger effect = higher value, 0% TNFa-plus-vehicle, 100% no-TNFa wells.
A short description of assay [2]: inhibitors of mutant huntingtin aggregation, primary screen, imaging, exon1htt(103Q)mCFP cells, high-content imaging (AID 483;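 active = visual image review flags a hit and inhibition of aggregation exceeds 20%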;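 note: compound exposure lasted 3 days before fixation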;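 for nuclei count: percent of the per-plate median nuclei count of sample wells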). The following applies: exon1htt(103Q)mCFP cell line, aggregate imaging, at 2 µM; inhibition of aggregation: stronger effect = higher value; nuclei count: measured here: cell count, toxicity.
Assay [3] in a line: inhibitors of E-selectin induction by TNFa, primary screen, imaging, HUVEC, immunofluorescence, MLSMR starter and 10KST1 sets (AID 487;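 active = visually confirmed hit in the image check and inhibition above 20%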;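 for inhibition: signal is fraction of cell area covered by stained E-selectin grains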;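 for nuclei count: 100% = median nuclei count of all wells on the same plate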). Particulars: HUVEC TNFalpha-induced E-selectin immunofluorescence imaging, at 2 µM; inhibition: stronger effect = higher value; nuclei count: measured here: cell number, toxicity.
Assay [4] concerns the target Voltage-gated potassium channel subunit beta-2 (Rattus norvegicus) (UniProt P62483). As to the kind of experiment: KvBeta enzyme negative modulators, primary screen, biochemical, NADPH fluorescence (AID 622;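 active = fluorescence slope higher than the sample average by over 3 SD, cut at about -0.22 in these data, passing the limit was not always enough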;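 note: slope of raw intensity against log time taken from 70 to 1610 s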). Particulars: recombinant KvBeta, 4-cyanobenzaldehyde reduction, at 10 µM, stronger effect = higher value.
The target is the same in assay [5]. As to the kind of experiment: KvBeta positive modulators, primary screen, biochemical, NADPH fluorescence (AID 623;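 active = NADPH fluorescence slope more negative than the mean of all samples by about 3 SD, 99.7% confidence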;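 note: fluorescence intensity change per second fitted from 20 to 320 s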). Particulars: Recombinant KvBeta, NADPH fluorescence decrease slope, 10 min; at 10 µM; stronger effect = lower value.
The target in assay [6] is Alpha-2C adrenergic receptor (Homo sapiens) (UniProt P18825). The experiment in a line: modulators of alpha2C/GIRK thallium flux, primary screen, cell-based, HEK293 alpha2C/GIRK1/2 (AID 624).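 Note: slope of fluorescence ratio to pre-addition baseline per second over 15 to 24 s.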 The following applies: thallium flux BTC fluorescence, at 10 µM, actives lie on both sides.
Assay [7] is described as follows: inhibitors of larval lipid processing in zebrafish, primary screen, whole organism, PED6 fluorescence, gall bladder and intestine (AID 686;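 active = a full or partial loss of lipid-probe fluorescence in the fish gall bladder, intestine or both, judged by eye; inactive = no fluorescence loss, or compound toxic to the fish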;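 note: signal comes from phospholipase A2 cleavage of quenched PED6 carried via bile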). Particulars: Zebrafish larvae PED6 lipid processing, fluorescence scoring; screened at 20 µM (by protocol). In a few lines: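 Doses: 20 µM single dose. Test system: live zebrafish larvae aged 5-7 days, whole organism. Quantity: five larvae per well. Measured by: By-eye fluorescence microscopy. Reagent: ingested quenched lipid PED6 at 100 nM. Read-out: visual per-well fluorescence inhibition score. Times: overnight exposure of larvae to compound plus PED6.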

The nature of assay [8]: inhibitors of Sendai virus-induced IRF3 signaling, primary screen, TLR/RLR signaling modifier project, cell-based, Sendai virus stimulus, luciferase, 10K MLSCN set (AID 602276;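 active = inhibition at or above 50% at 10 µM; inactive = inhibition below 50%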;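 note: firefly luciferase from ISG56 promoter only with Renilla not read in this screen; 0% = Sendai virus plus DMSO and 100% = medium plus DMSO without virus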). Particulars: HEK293 RL24 IRF3 luciferase reporter, at 10 µM, stronger effect = higher value.
Assay [9] is described as follows: inhibitors of poly I:C-induced TLR3 signaling, primary screen, cell-based, poly I:C stimulus, luciferase, 10K MLSCN set (AID 602277;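 active = inhibition of the reporter signal at or above 50%; inactive = inhibition below 50%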). The following applies: HEK293-TLR3 RL24 IRF3 luciferase reporter, at 10 µM, stronger effect = higher value. A general note: Reporter assays use an easily measured gene product as a stand-in for the process of interest.

Chain of Voltage-gated potassium channel subunit beta-2 (Rattus norvegicus) (P62483 whole entry, looked up): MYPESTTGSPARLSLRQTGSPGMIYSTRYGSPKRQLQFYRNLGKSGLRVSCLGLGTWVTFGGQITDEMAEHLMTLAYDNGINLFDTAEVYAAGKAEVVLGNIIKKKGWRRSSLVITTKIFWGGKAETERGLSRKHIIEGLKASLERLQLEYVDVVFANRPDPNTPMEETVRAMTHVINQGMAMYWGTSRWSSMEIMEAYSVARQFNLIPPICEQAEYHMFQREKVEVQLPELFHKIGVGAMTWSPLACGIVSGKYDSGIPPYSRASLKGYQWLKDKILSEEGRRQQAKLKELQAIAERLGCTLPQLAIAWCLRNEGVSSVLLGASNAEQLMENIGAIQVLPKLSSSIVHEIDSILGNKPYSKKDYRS
Chain of Alpha-2C adrenergic receptor (Homo sapiens) (P18825 whole entry, looked up): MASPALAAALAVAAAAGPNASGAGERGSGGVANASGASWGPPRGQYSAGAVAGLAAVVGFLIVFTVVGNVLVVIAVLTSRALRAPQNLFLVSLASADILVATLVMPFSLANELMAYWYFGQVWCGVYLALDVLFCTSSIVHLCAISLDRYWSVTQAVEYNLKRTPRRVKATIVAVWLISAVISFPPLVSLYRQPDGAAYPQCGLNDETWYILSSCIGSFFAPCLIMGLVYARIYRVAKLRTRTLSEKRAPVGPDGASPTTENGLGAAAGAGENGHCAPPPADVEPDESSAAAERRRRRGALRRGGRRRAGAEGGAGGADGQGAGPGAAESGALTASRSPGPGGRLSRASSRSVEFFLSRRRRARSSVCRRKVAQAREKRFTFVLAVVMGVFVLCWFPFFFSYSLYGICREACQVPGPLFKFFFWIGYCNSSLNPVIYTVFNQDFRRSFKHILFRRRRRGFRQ

A word on the inhibition: it is the relative decrease from the control value, in per cent. Take `CC(=O)N1CCc2cc(S(=O)(=O)NCCC(=O)Nc3cc(C)cc(C)c3)ccc21`: the cell count in [1] turned out to be 611. The inhibition was -11.5% (inactive) in [1], 25.9% (inactive) in assay [3], 12.9% (inactive) in assay [8] and 12.5% (inactive) in assay [9]. The inhibition of aggregation in [2] was 15.1% (inactive). For the same molecule, the results for the nuclei count in assay [2] and in assay [3] were 97.8% and 98%, respectively. Besides, the fluorescence slope in [4] was -0.399 (inactive). For the same molecule, the NADPH fluorescence slope in assay [5] was -8.9e-05 (inactive). The slope in assay [6] is 0.00432 (inactive). Moreover, the molecule was classed as inactive in assay [7].

As to `CC(C(=O)NC(=O)NC1CCCCC1)N1CCN(c2ccccn2)CC1` (centres undefined), the cell count in assay [1] is 611. The inhibition in [1] was -16.9% (inactive); in assay [3], 0.2% (inactive); in [8] it was 5.51% (inactive); in assay [9], 9.31% (inactive). In addition, the inhibition of aggregation in assay [2] is 8.1% (inactive). The nuclei count in assay [2] was 107%; in assay [3], 134%. Also, the fluorescence slope in assay [4] is -0.397 (inactive). Also, the NADPH fluorescence slope in assay [5] is -4.4e-05 (inactive). The slope in [6] is 0.00612 (inactive). For the same molecule, the molecule was classed as inactive in [7].

On to `O=C(NC1CCS(=O)(=O)C1)OC1CCCCC1` (centres undefined), for which the cell count in assay [1] came out at 419. Moreover, the inhibition was -1.2% (inactive) in assay [1], -91.7% (inactive) in [3], 10.9% (inactive) in [8] and 3.54% (inactive) in [9]. Besides, the inhibition of aggregation in assay [2] was 2% (inactive). Besides, the nuclei count in assay [2] stood at 111%; in assay [3] it was 105%. In addition, in assay [4], the fluorescence slope is -0.468 (inactive). Moreover, the NADPH fluorescence slope in assay [5] is -5.2e-05 (inactive). For the same molecule, the slope in assay [6] was 0.0056 (inactive). Also, the outcome in assay [7] was inactive.

As for `CC(=O)Nc1nnc(SCC(=O)NCC2CCCO2)s1` (centres undefined), the cell count in assay [1] is 415. Moreover, the inhibition is 6% (inactive) in assay [1], -123% (inactive) in [3], -10.9% (inactive) in assay [8] and -9.89% (inactive) in assay [9]. The inhibition of aggregation in assay [2] was -1.3% (inactive). In addition, the nuclei count in [2] came out at 102%; in assay [3] it was 110%. The fluorescence slope in assay [4] is -0.413 (inactive). Moreover, the NADPH fluorescence slope in assay [5] was -3.1e-05 (inactive). Also, the slope in [6] was 0.00542 (inactive). Further, in assay [7], the outcome was inactive.

Take `N#CCC(=O)Nc1ncn(Cc2ccccc2Cl)n1`: the cell count in [1] was 273. The inhibition in assay [1] was -2.5% (inactive); in assay [3] it was -51.5% (inactive); in assay [8] it was -5.79% (inactive); in [9], 4.42% (inactive). The inhibition of aggregation in [2] was -6% (inactive). Moreover, the nuclei count in assay [2] came to 87.3%; in assay [3] it was 105%. For the same molecule, the fluorescence slope in [4] is -0.456 (inactive). Further, the NADPH fluorescence slope in assay [5] is 1.5e-06 (inactive). For the same molecule, the slope in [6] is 0.00405 (inactive). The outcome in assay [7] was inactive.

Take `Cc1cc(C(F)(F)F)c2c(C)nn(CCc3nn[nH]n3)c2n1`: in assay [1], the cell count was 863. Also, the inhibition in assay [1] is 1.1% (inactive); in assay [3], -20% (inactive); in assay [8], -11.3% (inactive); in assay [9], -12.7% (inactive). The inhibition of aggregation in assay [2] is 11.9% (inactive). In addition, the nuclei count in [2] was 112%; in assay [3], 117%. Besides, in assay [4], the fluorescence slope is -0.368 (inactive). Also, the NADPH fluorescence slope in [5] was 1.8e-05 (inactive). Moreover, the slope in assay [6] was 0.00523 (inactive). Further, in assay [7], the molecule was called inactive.

Regarding `CCOC(=O)c1cc(-c2ccccc2)sc1N`, the cell count in [1] came to 389. Besides, the inhibition is -0.7% (inactive) in [1], -104% (inactive) in [3], -40.8% (inactive) in assay [8] and -102% (inactive) in [9]. In addition, in [2], the inhibition of aggregation was 3.4% (inactive). Besides, the nuclei count in assay [2] is 102%; in assay [3], 107%. Besides, in [4], the fluorescence slope was -0.351 (inactive). The NADPH fluorescence slope in assay [5] was -2e-05 (inactive). In addition, the slope in [6] was 0.0052 (inactive). For the same molecule, in assay [7], the molecule was called inactive.

As to `COC(=O)Cc1cc(=O)n(-c2ccccc2)[nH]1`, the cell count in assay [1] is 435. Also, the inhibition in [1] was 3.1% (inactive); in assay [3], -67.7% (inactive); in [8], 17.9% (inactive); in [9] it was 21.3% (inactive). The inhibition of aggregation in [2] was -18.2% (inactive). The nuclei count in assay [2] worked out at 106%; in assay [3], 111%. Moreover, the fluorescence slope in assay [4] was -0.379 (inactive). Moreover, the NADPH fluorescence slope in [5] is -1.8e-05 (inactive). In assay [6], the slope was 0.00454 (inactive). Besides, the outcome in [7] was inactive.

As for `COc1ccc(CN(C(=O)CN2C(=O)COc3ccccc32)C2CCCC2)c(OC)c1`, the cell count in assay [1] was 658. Moreover, the inhibition in assay [1] was -3.5% (inactive); in assay [3], 4.9% (inactive); in assay [8], 21.9% (inactive); in assay [9], 26.4% (inactive). For the same molecule, the inhibition of aggregation in assay [2] is -4.6% (inactive). Also, the nuclei count in assay [2] is 102%; in assay [3] it was 104%. The fluorescence slope in assay [4] was -0.435 (inactive). In addition, the NADPH fluorescence slope in assay [5] is -6.2e-05 (inactive). Moreover, the slope in [6] was 0.00491 (inactive). Moreover, the molecule was called inactive in [7].

`COc1ccc(Cl)c(N2CCN(CCCNC(=O)Nc3ccc(C)cc3)CC2)c1`: the cell count in [1] was found to be 320. In addition, the inhibition was 2.4% (inactive) in assay [1], 16% (inactive) in assay [3], 2.1% (inactive) in [8] and -5.24% (inactive) in assay [9]. In addition, the inhibition of aggregation in assay [2] is -10.7% (inactive). Moreover, the nuclei count in assay [2] was found to be 98.8%; in assay [3], 108%. In addition, the fluorescence slope in assay [4] is -0.479 (inactive). The NADPH fluorescence slope in assay [5] was -5.7e-05 (inactive). The slope in assay [6] was 0.0037 (inactive). Moreover, in assay [7], the molecule was classed as inactive.

In the case of `CCN(CC)S(=O)(=O)c1ccc(NC(=O)c2cccc3c2C(=O)N(CCOC)C3)cc1`, the cell count in assay [1] was determined as 778. The inhibition in [1] is -3.6% (inactive); in assay [3], -84.2% (inactive); in [8], 10.3% (inactive); in [9] it was 26.3% (inactive). Besides, the inhibition of aggregation in assay [2] was 5.3% (inactive). Besides, the nuclei count in [2] was 93.3%; in assay [3], 129%. For the same molecule, the fluorescence slope in [4] was -0.244 (inactive). The NADPH fluorescence slope in [5] is -2.6e-05 (inactive). Also, the slope in [6] is 0.00636 (inactive). Also, the result in [7] was inactive.

Regarding `CCOc1ccccc1C1N(c2ccc(F)cc2)C(=O)C2CCCN21` (centres undefined), the cell count in assay [1] came to 465. In addition, the inhibition in [1] is -0.3% (inactive); in [3], 45.7% (inactive); in assay [8], 13.2% (inactive); in assay [9], 17.1% (inactive). In addition, the inhibition of aggregation in [2] was -10.1% (inactive). Besides, the nuclei count is 103% in assay [2] and 91.5% in [3]. Further, the fluorescence slope in assay [4] is -0.349 (inactive). For the same molecule, in [5], the NADPH fluorescence slope is -4.9e-05 (inactive). In addition, the slope in assay [6] is 0.00484 (inactive). Also, in [7], the call was inactive.
